Publication PMC7191562 (ACS Omega, 2020)
≈ marks a conversion by molar mass, not a printed value.

Tested on: E. faecalis (MDR 14U0445)
Experiment: MIC antibacterial assay
Type: cell-based
Conditions: Enterococcus faecalis, 16 h
Method in brief: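 Clinical isolates grown from single colonies in LB at 37 °C to log phase, then set to 2 × 10⁵ CFU/mL in LB using 1 OD600 = 1 × 10⁹ CFU/mL. Peptide stock was 2 mg/mL in water. A 192 μg/mL peptide solution was twofold serially diluted in LB, then bacteria were added. Plates ran 16 h at 37 °C with A600 read-out, each peptide in triplicate.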

With `CC1(C)S[C@@H]2[C@H](NC(=O)[C@H](N)c3ccccc3)C(=O)N2[C@H]1C(=O)O` [Amp, Ampicillin] the MIC was 2 µg/mL (≈ 5.72 µM).
